ChEMBL document CHEMBL1833790, “N-(2-{3-[3,5-bis(trifluoromethyl)phenyl]ureido}ethyl)-glycyrrhetinamide (6b): a novel anticancer glycyrrhetinic acid derivative that targets the proteasome and displays anti-kinase activity” (J Med Chem, 2011)
Activity calls are given as the source filed them. The rule behind the calls is not given here.

Assays:
[1] = test system: MCF7; test: Growth inhibition in apoptosis-sensitive human MCF7 after 3 days by MTT assay; format: functional; conditions: MCF7, 72 h
In short: (§1)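 Cells grown in RPMI with 10% heat-inactivated FCS, 4 mM glutamine, gentamicin and penicillin–streptomycin. Drug exposure 3 days, growth read by MTT colorimetric assay. Nine concentrations from 0.01 to 100 μM in semilog steps, six replicates each; IC50 derived per cell line.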

[2] = test system: PC-3; test: Growth inhibition in apoptosis-sensitive human PC3 after 3 days by MTT assay; format: functional; conditions: PC-3, 72 h; in short: as §1
[3] = test system: A549; test: Growth inhibition in apoptosis-resistant human A549 after 3 days by MTT assay; format: functional; conditions: A549, 72 h; in short: as §1
[4] = test system: U-373MG ATCC; test: Activation of chymotrypsin-like activity of 20S proteasome in human U373 cells at 90 uM after 2 days by bioluminescence assay; format: cell-based
In short: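 Chymotrypsin-like site, substrate Suc-LLVY-Glo. U373 cells were seeded at 5000 cells/mL for 48 h and exposed two days. After a PBS wash and 0.025% digitonin permeabilisation, Proteasome-Glo reagent was added. Bioluminescence was read after 10 min dark incubation. Triplicates, normalised by a concurrent MTT viability assay run in identical conditions.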

[5] = test system: SK-MEL-28; test: Growth inhibition in apoptosis-resistant human SK-MEL-28 after 3 days by MTT assay; format: functional; conditions: SK-MEL-28, 72 h; in short: as §1
[6] = molecular target: T1, Peroxisome proliferator-activated receptor gamma (Homo sapiens) (UniProt P37231); test: Activation of PPARgamma activity in human U373 cells at 90 uM after 6 hrs by spectrophotometric analysis relative to control; conditions: U-373MG ATCC
T1 sequence (whole entry): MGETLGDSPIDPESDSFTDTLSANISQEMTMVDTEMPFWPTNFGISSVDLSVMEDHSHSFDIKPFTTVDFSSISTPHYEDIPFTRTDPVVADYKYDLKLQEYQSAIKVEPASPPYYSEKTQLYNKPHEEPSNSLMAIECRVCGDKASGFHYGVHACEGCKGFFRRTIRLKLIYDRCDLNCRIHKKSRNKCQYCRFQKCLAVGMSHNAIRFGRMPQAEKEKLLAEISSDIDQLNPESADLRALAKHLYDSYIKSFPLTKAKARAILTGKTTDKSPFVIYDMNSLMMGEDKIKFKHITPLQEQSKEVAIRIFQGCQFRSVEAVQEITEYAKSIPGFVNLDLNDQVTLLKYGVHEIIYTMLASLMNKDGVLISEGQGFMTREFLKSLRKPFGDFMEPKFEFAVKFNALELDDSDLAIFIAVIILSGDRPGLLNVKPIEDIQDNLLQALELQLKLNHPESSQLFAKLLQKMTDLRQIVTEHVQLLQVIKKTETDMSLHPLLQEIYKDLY

[7] = Cell cycle arrest in human U373 cells assessed as accumulation of cells in G1 phase at 80 uM after 48 to 72 hrs by TUNEL-based flow cytometric analysis; format: functional; conditions: U-373MG ATCC
In short: (§2)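 A549 NSCLC and U373 GBM cells were treated 48 or 72 h and analysed with the APO AF kit. TUNEL labelling ran 1 h at 37 °C, followed by propidium iodide (5 μg/mL) with RNase. Apoptotic fraction and % cells in G1 were measured by flow cytometry. Kit negative/positive controls and 1 μM narciclasine-treated PC-3 cells served as controls.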

[8] = Growth inhibition in apoptosis-resistant human U373 after 3 days by MTT assay; format: functional, U-373MG ATCC; conditions: U373 MG, 72 h; in short: as §1
[9] = test system: B16-F10; test: Growth inhibition in mouse B16F10 after 3 days by MTT assay; format: functional; conditions: B16-F10, 72 h; in short: as §1
[10] = test system: A549; test: Cell cycle arrest in human A549 cells assessed as accumulation of cells in G1 phase at 100 uM after 48 to 72 hrs by TUNEL-based flow cytometric analysis; format: functional; in short: as §2
[11] = test system: U-373MG ATCC; test: Activation of caspase-like activity of 20S proteasome in human U373 cells at 90 uM after 2 days by bioluminescence assay; format: cell-based
In short: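 Caspase-like site, substrate Z-nLPnLD-Glo. U373 cells were plated at 5000 cells/mL for 48 h, then treated two days. Cells were PBS-washed and permeabilised with 0.025% digitonin before Proteasome-Glo reagent was added. Luminescence was read after 10 min in the dark. Triplicates, normalised to a parallel MTT viability assay under identical conditions.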

[12] = Chemical stability of the compound in MEM cell culture medium after 7 days by HPLC analysis; format: physicochemical; conditions: read-out: Stability
In short: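 Compound incubated in MEM culture medium at 37 °C for 7 days, then analysed by HPLC on RX-C8 (5 μm) column with MeOH–water 90:10 (0.1% TFA), diode-array detection. Expressed as % of incubated compound recovered.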

[13] = test system: Hs 683; test: Growth inhibition in apoptosis-sensitive human Hs683 after 3 days by MTT assay; format: functional; conditions: Hs 683, 72 h; in short: as §1
[14] = test system: U-373MG ATCC; test: Inhibition of trypsin-like activity of 20S proteasome in human U373 cells at 90 uM after 2 days by bioluminescence assay; format: cell-based
In short: (§3)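 U373 GBM cells seeded at 5000 cells/mL and grown 48 h, then treated for two days. Cells washed in PBS and permeabilised with 0.025% digitonin. Proteasome-Glo reagent added with Suc-LLVY-Glo (chymotrypsin-like), Z-LRR-Glo (trypsin-like) or Z-nLPnLD-Glo (caspase-like) substrate. Luminescence read after 10 min in the dark and normalised to a parallel MTT viability assay; triplicates. MG-132 at 0.5 μM used as reference.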

[15] = test system: T98G; test: Growth inhibition in apoptosis-resistant human T98G after 3 days by MTT assay; format: functional; conditions: 72 h; in short: as §1
[16] = molecular target: Ephrin type-B receptor 4 (Homo sapiens) (UniProt P54760); test: Inhibition of EPHB4 at 1 uM by radiometric assay
In short: (§4)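 Radiometric ³³PanQinase activity assay across a panel of 333 protein kinases. Compound added from a 2 × 10⁻⁵ M working solution in 10% DMSO (diluted in water from a 100% DMSO stock), giving 1 μM final in the assay.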

[17] = molecular target: Fibroblast growth factor receptor 2 (Homo sapiens) (UniProt P21802); test: Inhibition of FGFR2 at 1 uM by radiometric assay; in short: as §4
Fibroblast growth factor receptor 2 (Homo sapiens), sequence (P21802 22-821 limits assumed): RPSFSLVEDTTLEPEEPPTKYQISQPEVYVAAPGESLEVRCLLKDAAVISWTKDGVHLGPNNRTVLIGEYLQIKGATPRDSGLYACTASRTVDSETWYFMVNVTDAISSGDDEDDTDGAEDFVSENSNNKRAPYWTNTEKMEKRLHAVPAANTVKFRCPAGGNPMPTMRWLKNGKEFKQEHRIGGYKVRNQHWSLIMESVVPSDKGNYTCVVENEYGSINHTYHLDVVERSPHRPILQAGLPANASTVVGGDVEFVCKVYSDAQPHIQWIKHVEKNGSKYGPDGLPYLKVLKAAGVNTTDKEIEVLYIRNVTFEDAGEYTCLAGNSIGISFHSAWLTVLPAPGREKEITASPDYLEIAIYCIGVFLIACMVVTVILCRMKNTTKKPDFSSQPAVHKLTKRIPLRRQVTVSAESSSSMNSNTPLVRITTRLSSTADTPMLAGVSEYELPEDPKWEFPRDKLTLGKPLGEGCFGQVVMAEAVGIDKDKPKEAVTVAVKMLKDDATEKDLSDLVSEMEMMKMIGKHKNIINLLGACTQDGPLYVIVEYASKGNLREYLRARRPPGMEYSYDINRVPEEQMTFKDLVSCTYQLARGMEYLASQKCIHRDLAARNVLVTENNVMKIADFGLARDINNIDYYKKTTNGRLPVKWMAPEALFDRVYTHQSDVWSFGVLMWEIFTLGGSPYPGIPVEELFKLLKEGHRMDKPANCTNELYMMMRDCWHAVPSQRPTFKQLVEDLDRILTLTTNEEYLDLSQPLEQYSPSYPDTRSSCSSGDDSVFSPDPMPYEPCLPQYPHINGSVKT

[18] = test system: U-373MG ATCC; test: Inhibition of caspase-like activity of 20S proteasome in human U373 cells at 0.5 uM after 2 days by bioluminescence assay; format: cell-based; in short: as §3
[19] = molecular target: Cytoplasmic tyrosine-protein kinase BMX (Homo sapiens) (UniProt P51813); test: Inhibition of BMX at 1 uM by radiometric assay; in short: as §4
Cytoplasmic tyrosine-protein kinase BMX (Homo sapiens), sequence (P51813 whole entry): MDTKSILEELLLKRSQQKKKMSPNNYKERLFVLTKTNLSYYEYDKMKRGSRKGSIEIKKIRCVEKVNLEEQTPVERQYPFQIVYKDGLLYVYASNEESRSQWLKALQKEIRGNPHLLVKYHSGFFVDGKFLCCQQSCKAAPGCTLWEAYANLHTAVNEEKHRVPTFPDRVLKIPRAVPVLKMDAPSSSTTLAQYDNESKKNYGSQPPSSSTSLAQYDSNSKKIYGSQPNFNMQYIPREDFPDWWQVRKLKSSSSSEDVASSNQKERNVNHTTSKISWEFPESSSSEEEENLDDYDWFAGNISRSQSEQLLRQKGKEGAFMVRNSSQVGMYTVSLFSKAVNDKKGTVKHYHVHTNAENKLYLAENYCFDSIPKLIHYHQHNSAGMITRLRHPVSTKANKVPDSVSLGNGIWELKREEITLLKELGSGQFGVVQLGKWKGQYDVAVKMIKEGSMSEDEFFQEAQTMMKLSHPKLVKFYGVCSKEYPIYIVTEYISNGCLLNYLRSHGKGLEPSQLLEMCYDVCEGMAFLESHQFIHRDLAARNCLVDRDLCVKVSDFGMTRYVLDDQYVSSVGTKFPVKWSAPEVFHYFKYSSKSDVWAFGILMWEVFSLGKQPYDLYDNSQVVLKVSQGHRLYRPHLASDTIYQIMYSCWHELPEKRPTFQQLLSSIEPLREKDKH

[20] = molecular target: Insulin-like growth factor 1 receptor (Homo sapiens) (UniProt P08069); test: Inhibition of IGF-R1 at 1 uM by radiometric assay
Insulin-like growth factor 1 receptor (Homo sapiens), sequence (P08069 31-736 limits assumed): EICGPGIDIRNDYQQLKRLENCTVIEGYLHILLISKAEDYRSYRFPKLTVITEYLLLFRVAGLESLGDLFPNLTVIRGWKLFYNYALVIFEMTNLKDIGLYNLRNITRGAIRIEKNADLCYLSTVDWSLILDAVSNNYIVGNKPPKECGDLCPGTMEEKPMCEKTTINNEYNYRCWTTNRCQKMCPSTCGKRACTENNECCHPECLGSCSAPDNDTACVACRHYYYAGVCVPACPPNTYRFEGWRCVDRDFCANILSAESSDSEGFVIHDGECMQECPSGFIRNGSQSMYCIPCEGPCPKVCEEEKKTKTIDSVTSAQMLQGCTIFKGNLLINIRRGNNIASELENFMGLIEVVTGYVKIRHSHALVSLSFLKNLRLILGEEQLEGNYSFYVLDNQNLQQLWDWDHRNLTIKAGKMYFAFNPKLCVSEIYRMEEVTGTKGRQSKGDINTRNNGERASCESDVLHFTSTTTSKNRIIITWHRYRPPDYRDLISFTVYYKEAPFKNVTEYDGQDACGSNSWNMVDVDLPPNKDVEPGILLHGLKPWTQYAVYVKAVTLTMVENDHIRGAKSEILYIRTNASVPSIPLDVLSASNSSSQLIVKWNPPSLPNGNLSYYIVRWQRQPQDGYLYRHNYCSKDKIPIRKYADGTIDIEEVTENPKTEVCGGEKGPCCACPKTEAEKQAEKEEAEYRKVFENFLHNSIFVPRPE
Insulin-like growth factor 1 receptor (Homo sapiens), sequence (P08069 741-1367 limits assumed): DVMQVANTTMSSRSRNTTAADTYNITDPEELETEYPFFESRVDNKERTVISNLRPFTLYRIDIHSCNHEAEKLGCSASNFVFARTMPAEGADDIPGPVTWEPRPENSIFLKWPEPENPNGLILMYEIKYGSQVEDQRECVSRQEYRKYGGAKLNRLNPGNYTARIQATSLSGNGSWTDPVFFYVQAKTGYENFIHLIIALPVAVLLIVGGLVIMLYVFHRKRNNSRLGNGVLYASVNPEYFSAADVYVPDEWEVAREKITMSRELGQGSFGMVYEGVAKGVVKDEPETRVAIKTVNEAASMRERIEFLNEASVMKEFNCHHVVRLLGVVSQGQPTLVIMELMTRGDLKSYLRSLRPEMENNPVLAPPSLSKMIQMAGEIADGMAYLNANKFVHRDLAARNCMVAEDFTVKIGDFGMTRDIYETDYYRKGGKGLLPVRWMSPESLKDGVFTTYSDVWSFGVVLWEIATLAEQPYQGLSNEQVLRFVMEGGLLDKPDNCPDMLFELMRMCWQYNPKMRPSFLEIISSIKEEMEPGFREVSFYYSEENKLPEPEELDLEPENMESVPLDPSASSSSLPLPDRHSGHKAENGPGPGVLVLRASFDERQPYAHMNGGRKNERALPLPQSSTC

[21] = test system: U-373MG ATCC; test: Induction of apoptosis in human U373 cells assessed as proapoptotic effect at 10 uM after 48 to 72 hrs by TUNEL-based flow cytometric analysis; format: functional, cell-based; in short: as §2
[22] = test system: U-373MG ATCC; test: Inhibition of chymotrypsin-like activity of 20S proteasome in human U373 at 7 uM after 2 days by bioluminescence assay; format: cell-based; in short: as §3
[23] = test system: U-373MG ATCC; test: Cytostatic activity against human U373 cells assessed as accumulation of cells in G1 phase at 10 uM after 48 to 72 hrs by TUNEL-based flow cytometric analysis; format: functional, cell-based; in short: as §2
[24] = test system: U-373MG ATCC; test: Inhibition of trypsin-like activity of 20S proteasome in human U373 cells at 0.5 uM after 2 days by bioluminescence assay; format: cell-based; in short: as §3
[25] = molecular target: Tyrosine-protein kinase ZAP-70 (Homo sapiens) (UniProt P43403); test: Inhibition of ZAP70 at 1 uM by radiometric assay
[26] = test system: A549; test: Induction of apoptosis in human A549 cells assessed as proapoptotic effect at 10 uM after 48 to 72 hrs by TUNEL-based flow cytometric analysis; format: functional, cell-based; in short: as §2
[27] = test system: U-373MG ATCC; test: Inhibition of trypsin-like activity of 20S proteasome in human U373 cells at 7 uM after 2 days by bioluminescence assay; format: cell-based; in short: as §3
[28] = test system: U-373MG ATCC; test: Inhibition of trypsin-like activity of 20S proteasome in human U373 cells at 60 uM after 2 days by bioluminescence assay; format: cell-based; in short: as §3
[29] = test system: U-373MG ATCC; test: Inhibition of chymotrypsin-like activity of 20S proteasome in human U373 cells at 60 uM after 2 days by bioluminescence assay; format: cell-based; in short: as §3
[30] = molecular target: Ephrin type-B receptor 1 (Homo sapiens) (UniProt P54762); test: Inhibition of EPHB1 at 1 uM by radiometric assay; in short: as §4
[31] = test system: U-373MG ATCC; test: Inhibition of chymotrypsin-like activity of 20S proteasome in human U373 cells at 0.5 uM after 2 days by bioluminescence assay; format: cell-based; in short: as §3
[32] = molecular target: Tyrosine-protein kinase Fes/Fps (Homo sapiens) (UniProt P07332); test: Inhibition of FES at 1 uM by radiometric assay; in short: as §4
Tyrosine-protein kinase Fes/Fps (Homo sapiens), sequence (P07332 whole entry): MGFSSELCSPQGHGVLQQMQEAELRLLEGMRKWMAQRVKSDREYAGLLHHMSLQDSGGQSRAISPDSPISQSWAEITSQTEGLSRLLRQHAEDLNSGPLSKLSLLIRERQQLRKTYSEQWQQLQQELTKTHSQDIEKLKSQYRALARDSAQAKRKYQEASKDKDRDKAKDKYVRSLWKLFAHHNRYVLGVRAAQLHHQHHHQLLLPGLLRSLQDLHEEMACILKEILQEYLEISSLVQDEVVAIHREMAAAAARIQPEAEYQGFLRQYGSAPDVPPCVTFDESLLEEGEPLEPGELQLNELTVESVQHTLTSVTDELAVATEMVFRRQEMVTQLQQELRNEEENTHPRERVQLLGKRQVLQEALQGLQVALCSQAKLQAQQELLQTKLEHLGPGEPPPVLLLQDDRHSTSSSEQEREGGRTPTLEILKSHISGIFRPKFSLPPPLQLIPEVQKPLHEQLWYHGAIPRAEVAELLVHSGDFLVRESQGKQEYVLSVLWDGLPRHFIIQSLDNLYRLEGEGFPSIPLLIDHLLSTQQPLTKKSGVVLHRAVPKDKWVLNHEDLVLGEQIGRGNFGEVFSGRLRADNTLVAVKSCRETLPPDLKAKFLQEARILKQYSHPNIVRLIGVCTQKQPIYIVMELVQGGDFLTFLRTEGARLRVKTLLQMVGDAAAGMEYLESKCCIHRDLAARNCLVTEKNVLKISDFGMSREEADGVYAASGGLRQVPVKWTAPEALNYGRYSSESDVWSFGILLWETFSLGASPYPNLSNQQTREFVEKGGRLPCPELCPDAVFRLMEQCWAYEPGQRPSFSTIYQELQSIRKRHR

[33] = molecular target: ALK tyrosine kinase receptor (Homo sapiens) (UniProt Q9UM73); test: Inhibition of ALK at 1 uM by radiometric assay; in short: as §4
[34] = molecular target: Serine/threonine-protein kinase PAK 2 (Homo sapiens) (UniProt Q13177); test: Inhibition of PAK2 at 1 uM by radiometric assay
Serine/threonine-protein kinase PAK 2 (Homo sapiens), sequence (Q13177 whole entry): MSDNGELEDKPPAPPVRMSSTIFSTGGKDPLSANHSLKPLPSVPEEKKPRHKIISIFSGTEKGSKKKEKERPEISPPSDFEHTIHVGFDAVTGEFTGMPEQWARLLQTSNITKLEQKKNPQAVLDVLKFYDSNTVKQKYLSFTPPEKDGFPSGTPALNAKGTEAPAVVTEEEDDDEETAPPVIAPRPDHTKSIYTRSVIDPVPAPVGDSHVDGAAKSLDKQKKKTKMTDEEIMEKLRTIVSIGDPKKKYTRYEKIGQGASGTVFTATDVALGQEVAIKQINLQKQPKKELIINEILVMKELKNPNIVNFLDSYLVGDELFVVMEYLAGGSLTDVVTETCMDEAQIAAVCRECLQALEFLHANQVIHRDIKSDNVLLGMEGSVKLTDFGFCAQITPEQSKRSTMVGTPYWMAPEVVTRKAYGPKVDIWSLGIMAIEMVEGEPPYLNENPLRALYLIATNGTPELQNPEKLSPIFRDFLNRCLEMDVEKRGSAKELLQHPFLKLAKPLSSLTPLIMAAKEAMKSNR

[35] = molecular target: Tyrosine-protein kinase Fyn (Homo sapiens) (UniProt P06241); test: Inhibition of FYN at 1 uM by radiometric assay
Tyrosine-protein kinase Fyn (Homo sapiens), sequence (P06241 2-537 limits assumed): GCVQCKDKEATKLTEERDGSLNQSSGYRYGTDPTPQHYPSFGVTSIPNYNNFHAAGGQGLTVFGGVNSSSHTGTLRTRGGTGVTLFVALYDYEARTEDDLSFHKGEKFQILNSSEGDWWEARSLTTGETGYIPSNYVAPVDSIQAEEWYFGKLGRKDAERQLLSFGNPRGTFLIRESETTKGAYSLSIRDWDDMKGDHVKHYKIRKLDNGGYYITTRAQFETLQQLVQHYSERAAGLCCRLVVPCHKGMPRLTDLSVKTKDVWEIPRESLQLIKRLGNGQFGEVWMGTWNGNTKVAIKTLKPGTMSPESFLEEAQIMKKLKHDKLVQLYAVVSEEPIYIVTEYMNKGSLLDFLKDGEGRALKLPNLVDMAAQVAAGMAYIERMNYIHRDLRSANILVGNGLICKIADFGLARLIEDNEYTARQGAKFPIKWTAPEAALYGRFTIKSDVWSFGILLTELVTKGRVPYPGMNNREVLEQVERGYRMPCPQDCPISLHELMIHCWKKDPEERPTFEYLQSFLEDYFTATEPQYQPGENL

[36] = molecular target: T1, Peroxisome proliferator-activated receptor gamma (Homo sapiens); test: Activation of PPARgamma activity in human U373 cells at 90 uM after 6 hrs by spectrophotometric analysis relative to control; format: cell-based; conditions: U-373MG ATCC, 7 uM, in the assay text read “at 7 uM” for “at 90 uM”
In short: (§5)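 U373 glioblastoma cells were exposed for 6 h. Nuclear extracts were prepared by hypotonic buffer, NP-40 lysis and a protease-inhibitor extraction buffer. Extracts were bound overnight at 4 °C in a PPAR-γ transcription-factor plate, then probed with primary antibody and HRP anti-rabbit secondary, 1 h each at room temperature. Developer ran 45 min, read at 450 nm. Triplicates, mean ± SD versus control.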

[37] = test system: U-373MG ATCC; test: Inhibition of caspase-like activity of 20S proteasome in human U373 cells at 7 uM after 2 days by bioluminescence assay; format: cell-based; in short: as §3
[38] = test system: A549; test: Cytostatic activity against human A549 cells assessed as accumulation of cells in G1 phase at 10 uM after 48 to 72 hrs by TUNEL-based flow cytometric analysis; format: functional, cell-based; in short: as §2
[39] = molecular target: Megakaryocyte-associated tyrosine-protein kinase (Homo sapiens) (UniProt P42679); test: Inhibition of MATK at 1 uM by radiometric assay
[40] = test system: U-373MG ATCC; test: Inhibition of caspase-like activity of 20S proteasome in human U373 cells at 60 uM after 2 days by bioluminescence assay; format: cell-based; in short: as §3
[41] = molecular target: T1, Peroxisome proliferator-activated receptor gamma (Homo sapiens); test: Activation of PPARgamma activity in human U373 cells at 60 uM after 6 hrs by spectrophotometric analysis relative to control; format: cell-based; conditions: U-373MG ATCC; in short: as §5

Row | Structure (SMILES) | GI50 [1] [µM] | GI50 [2] [µM] | GI50 [3] [µM] | GI50 [5] [µM] | GI50 [8] [µM] | GI50 [9] [µM] | remaining at 168 h [12] [%] | GI50 [13] [µM] | GI50 [15] [µM] | inhibition [18] | inhibition [22] | inhibition [24] | inhibition [27] | inhibition [28] | inhibition [29] | inhibition [31] | inhibition [37] | inhibition [40] | further results
1 | CC1(C)[C@@H](O)CC[C@]2(C)[C@H]3C(=O)C=C4[C@@H]5C[C@@](C)(C(=O)O)CC[C@]5(C)CC[C@@]4(C)[C@]3(C)CC[C@@H]12 [ENOXOLONE] | 76 | 80 | > 100 | 92 | 83 | 37 | 98 | 84 | 85 | – | – | – | – | – | – | – | – | – | Activity [4]: Active; Activity [6]: Active; Activity [7]: inactive; Activity [10]: inactive; Activity [11]: Active; inhibition [14]: Active
2 | CC1(C)[C@@H](O)CC[C@]2(C)[C@H]3C(=O)C=C4[C@@H]5C[C@@](C)(C(=O)NCCNC(=O)Nc6cc(C(F)(F)F)cc(C(F)(F)F)c6)CC[C@]5(C)CC[C@@]4(C)[C@]3(C)CC[C@@H]12 | 4 | 8 | 7 | 9 | 6 | 4 | 98 | 6 | 12 | Active | Active | Active | Active | Active | Active | Active | Active | Active | inhibition [16]: 64%; inhibition [17]: 67%; inhibition [19]: 52%; inhibition [20]: 64%; Activity [21]: inactive; Activity [23]: inactive; inhibition [25]: 67%; Activity [26]: inactive; inhibition [30]: 64%; inhibition [32]: 59%; inhibition [33]: 69%; inhibition [34]: 51%; inhibition [35]: 72%; Activity [36]: Active; Activity [38]: inactive; inhibition [39]: 50%
3 | CC1(C)[C@@H](O)CC[C@]2(C)[C@H]3C(=O)C=C4[C@@H]5C[C@@](C)(C(=O)NCCN)CC[C@]5(C)CC[C@@]4(C)[C@]3(C)CC[C@@H]12 | 59 | 31 | 31 | > 100 | 32 | 30 | 90 | 58 | > 100 | Active | Active | Active | Active | Active | Active | Active | Active | Active | Activity [41]: Active
